From ChEMBL document CHEMBL4049418, “6-OH-Phenanthroquinolizidine Alkaloid and Its Derivatives Exert Potent Anticancer Activity by Delaying S Phase Progression” (J Med Chem, 2017)
Activity calls are given as the source filed them. The rule behind the calls is not given here.

Columns and labels:
Bel-7402 [1] = assay: Induction of apoptosis in human Bel7402 cells assessed as late apoptotic cells at 10 nM after 72 hrs by Annexin V/propidium iodide staining based flow cytometric analysis (reference value: 3.6%); assay type: functional
Summary of the method: (§1)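 BEL-7402 cells (3 × 10⁵ per well, 6-well plates) exposed for 72 h. Harvested, PBS-washed, resuspended in cold binding buffer with annexin V–FITC and PI, and stained 15 min in the dark at room temperature. Early apoptotic, late apoptotic and necrotic fractions quantified by flow cytometry.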

Bel-7402 [2] = assay: Induction of apoptosis in human Bel7402 cells assessed as early apoptotic cells at 10 nM after 72 hrs by Annexin V/propidium iodide staining based flow cytometric analysis (reference value: 3.66%); assay type: functional; summary of the method: as §1
MRC5 = assay: Antiproliferative activity against human MRC5 cells assessed as reduction in viability after 72 hrs by SRB assay; assay type: cell-based; details: MRC5, 72 h
Summary of the method: (§2)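 Cells seeded and dosed in triplicate for 72 h. Suspension lines (HL-60, K-562, K562/ADR, HL-60/MX2) were read by MTT: 5 mg/mL MTT stock added, 4 h at 37 °C, formazan dissolved in 10% SDS/5% isobutanol/10 mM HCl, A570. Adherent lines were read by SRB: fixed with cold 10% TCA, stained with 0.4% SRB in 1% acetic acid, A540. IC50 from four-parameter logistic fit; mean of ≥3 independent experiments.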

L02 = assay: Antiproliferative activity against human LO2 cells assessed as reduction in viability after 72 hrs by SRB assay; assay type: cell-based; details: L02, 72 h; summary of the method: as §2
Bel-7402 [3] = assay: Inhibition of colony formation in human Bel7402 cells after 24 hrs by SRB staining-based plate colony formation assay; assay type: functional, cell-based
Summary of the method: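 BEL-7402 cells seeded at 200 per well, treated in triplicate 24 h, washed twice with PBS, then grown 12 days in fresh medium; colonies stained with SRB and those ≥1 mm diameter counted; three independent experiments, mean ± SD.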

Bel-7402 [4] = assay: Induction of apoptosis in human Bel7402 cells assessed as late apoptotic cells at 1 nM after 72 hrs by Annexin V/propidium iodide staining based flow cytometric analysis (reference value: 3.6%); assay type: functional; summary of the method: as §1
SMMC-7721 = assay: Cell cycle arrest in human SMMC7721 cells assessed as delay in progression of S-phase to G2-phase at 1 to 10 nM pre-treated with aphidicolin for 16 hrs followed by compound addition measured after 24 hrs by propidium iodide staining-based flow cytometric method; assay type: functional
Summary of the method: (§3)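 Exponentially growing cells synchronized in early S phase with 0.2 μg/mL aphidicolin for 16 h. Cells released into fresh medium with or without compound for set times. Ethanol-fixed, stained with PI/RNase, and cell cycle distribution read by flow cytometry. Representative of three independent experiments.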

Bel-7402 [5] = assay: Induction of apoptosis in human Bel7402 cells assessed as necrotic cells at 10 nM after 72 hrs by Annexin V/propidium iodide staining based flow cytometric analysis (reference value: 0.38%); assay type: functional
KB = assay: Cell cycle arrest in human KB cells assessed as delay in progression of S-phase to G2-phase at 10 nM pre-treated with aphidicolin for 16 hrs followed by compound addition measured up to 12 hrs by propidium iodide staining-based flow cytometric method; assay type: functional; summary of the method: as §3
Bel-7402 [6] = assay: Cell cycle arrest in human Bel7402 cells assessed as accumulation in S-phase at 10 nM after 24 hrs by propidium iodide staining-based flow cytometry (reference value: 27.5 +/- 1%); assay type: functional
Summary of the method: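 BEL-7402 cells exposed for 24 h, then fixed in 70% ethanol at −20 °C for ≥1 h. Stained with 50 μg/mL propidium iodide plus 10 μg/mL RNase A for 30 min in the dark at room temperature. DNA content read by flow cytometry on ≥1.0 × 10⁴ cells per sample.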

Bel-7402 [7] = assay: Cell cycle arrest in human Bel7402 cells assessed as delay in progression of S-phase to G2-phase at 1 to 3 nM pre-treated with aphidicolin for 16 hrs followed by compound addition measured after 4 hrs by propidium iodide staining-based flow cytometric method; assay type: functional; summary of the method: as §3
Bel-7402 [8] = assay: Induction of apoptosis in human Bel7402 cells assessed as necrotic cells at 10 uM after 72 hrs by Annexin V/propidium iodide staining based flow cytometric analysis (reference value: 0.38%); assay type: functional
Bel-7402 [9] = assay: Induction of DNA damage in human Bel7402 cells assessed as increase in gamma-H2AX levels at 0.1 to 10 uM after 1 hr by Western blot analysis; assay type: functional, cell-based
Summary of the method: (§4)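 BEL-7402 cells (1.5 × 10⁵ per well, 12-well plates) exposed to compounds for 1 h. Phospho-Chk1 Ser345, phospho-Chk2 Thr68 and γH2AX detected by Western blot. Camptothecin at 1 μM served as the DNA-damage reference.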

Bel-7402 [10] = assay: Induction of apoptosis in human Bel7402 cells assessed as early apoptotic cells at 10 uM after 72 hrs by Annexin V/propidium iodide staining based flow cytometric analysis (reference value: 3.66%); assay type: functional; summary of the method: as §1
[11] = Growth inhibition of human KB-MDR cells after 8 days by methylene blue-staining based spectrophotometry; assay type: functional; details: 192 h
Bel-7402 [12] = assay: Induction of DNA damage in human Bel7402 cells assessed as increase in CHK2 phosphorylation at Thr68 residue at 0.1 to 10 uM after 1 hr by Western blot analysis; assay type: functional, cell-based; summary of the method: as §4
Bel-7402 [13] = assay: Inhibition of DNA synthesis in human Bel7402 cells assessed as BrdU incorporation at 10 uM preincubated for 1 hr followed by BrdU addition for 30 mins by FITC/propidium iodide staining based flow cytometry (reference value: 35.5%); assay type: functional; set-up: scale not given: the % may be the effect or the level left
Summary of the method: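 BEL-7402 cells (3 × 10⁵ per well) exposed to compounds 1 h, then labeled with 10 μM BrdU for 30 min; trypsinized, fixed in 70% ethanol at −20 °C ≥1 h, 2 N HCl 20 min, neutralized with 0.1 M borate, stained with anti-BrdU-FITC plus PI 30 min; BrdU-positive cells quantified by flow cytometry; three independent experiments, mean + SD.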

[14] = Growth inhibition of human KB-7d cells after 8 days by methylene blue-staining based spectrophotometry; assay type: functional; details: KB7D, 192 h
Bel-7402 [15] = assay: Induction of apoptosis in human Bel7402 cells assessed as viable cells at 1 uM after 72 hrs by Annexin V/propidium iodide staining based flow cytometric analysis (reference value: 92.4%); assay type: functional; details: Bel-7402, 72 h, read-out: Activity
Bel-7402 [16] = assay: Antiproliferative activity against human Bel7402 cells assessed as reduction in cell viability at 0.012 to 1 uM up to 10 days by fluorescence-based cell imaging method; assay type: functional
Summary of the method: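 Live-cell imaging (IncuCyte ZOOM) of BEL-7402 cells seeded at 1.5 × 10⁴ per well in 12-well plates. Cells treated in triplicate with a concentration gradient and imaged continuously for 10 days to build growth curves.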

Bel-7402 [17] = assay: Induction of apoptosis in human Bel7402 cells assessed as late apoptotic cells at 10 uM after 72 hrs by Annexin V/propidium iodide staining based flow cytometric analysis (reference value: 3.6%); assay type: functional; summary of the method: as §1
Bel-7402 [18] = assay: Induction of apoptosis in human Bel7402 cells assessed as late apoptotic cells at 1 uM after 72 hrs by Annexin V/propidium iodide staining based flow cytometric analysis (reference value: 3.6%); assay type: functional; summary of the method: as §1
Bel-7402 [19] = assay: Induction of apoptosis in human Bel7402 cells assessed as early apoptotic cells at 1 uM after 72 hrs by Annexin V/propidium iodide staining based flow cytometric analysis (reference value: 3.66%); assay type: functional; summary of the method: as §1

COc1cc2c3c(c4ccc(O)cc4c2cc1OC)CN1CCCC[C@@H]1C3
Activity (Bel-7402 [1]): 14.2% | Activity (Bel-7402 [2]): 3.93% | IC50 (MRC5): 2.6 nM | IC50 (L02): 2.7 nM | inhibition (Bel-7402 [3]): Dose-dependent effect | Activity (Bel-7402 [4]): 2.11% | Activity (SMMC-7721): Active | Activity (Bel-7402 [5]): 0.94% | Activity (KB): Active | Activity (Bel-7402 [6]): 50.3% | Activity (Bel-7402 [7]): Active

COc1cc2c3c(c4cc(OC)c(OC)cc4c2cc1OC)[C@H](O)[C@@H]1CCCN1C3
Activity (Bel-7402 [8]): 1.39% | Activity (Bel-7402 [9]): inactive | Activity (Bel-7402 [10]): 2.06% | GI50 [11]: 30 nM | Activity (Bel-7402 [12]): inactive | Activity (Bel-7402 [13]): 1.9% | GI50 [14]: 30 nM | viability at 1 µM (Bel-7402 [15]): 94.7% | inhibition (Bel-7402 [16]): Active | Activity (Bel-7402 [17]): 11.5% | Activity (Bel-7402 [18]): 1.92% | Activity (Bel-7402 [19]): 2.56%
